Source: PMC9121347 (Bioconjugate Chemistry, 2022)

Experiments:
AD (APP/PS1) mice = test: Dynamic microPET/CT imaging, AD mice; format: in vivo, mouse; details: AD (APP/PS1) vs normal (B6SJL) mice; any time point
[1] = system: phosphorylation of Akt in hCMEC/D3 monolayers; format: cell-based, human; details: 100 nM, 20 min, 37 °C in DMEM, Western blot, n = 3
How it was run: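 hCMEC/D3 monolayers treated ± test compound (100 nM) in DMEM, 20 min, 37 °C, washed thrice with PBS, lysed in RIPA with protease/phosphatase inhibitors, protein by BCA. […] Blocked in 5% milk; anti-vinculin, Akt, p-Akt (S473) at 1:1000 overnight at 4 °C; dye-conjugated secondary at 1:2000, 1 h RT. p-AKT/AKT ratio, mean ± SD, unpaired t-test.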

Compound | difference in uptake between normal and AD groups (brain and heart) (AD (APP/PS1) mice) | phosphorylation of Akt (p-AKT/AKT ratio) [1]
CNc1ccc(-c2nc3ccc(O)cc3s2)cc1 [[^11C]PIB, N-methyl [^11C] 2-(4′-methylaminophenyl)-6-hydroxy-benzothiazole] | neither of them showed any significant difference in the uptake between normal and AD groups at any time point | 
[18F]c1ccc(-c2ccc3c(c2)[nH]c2ccncc23)cn1 [[^18F]AV1451, 7-(6-[^18F]fluoropyridin-3-yl)-5H-pyrido[4,3-b]indole] | neither of them showed any significant difference in the uptake between normal and AD groups at any time point | 
NOTA-insulin: insulin with p-SCN-Bn-NOTA linked to the lysine residue of chain B; labeling precursor |  | stimulated the phosphorylation of Akt
